# UBC13 polyUb – blocks human UBC13 polyubiquitin chain formation; P61088; TR-FRET; inhibition, % at 20 µM; 330,000 compounds, 0.47% hits; AID 485273; in the data active means inhibition above about 45%, passing the limit was not always enough
# Target sequence (P61088 whole entry, looked up): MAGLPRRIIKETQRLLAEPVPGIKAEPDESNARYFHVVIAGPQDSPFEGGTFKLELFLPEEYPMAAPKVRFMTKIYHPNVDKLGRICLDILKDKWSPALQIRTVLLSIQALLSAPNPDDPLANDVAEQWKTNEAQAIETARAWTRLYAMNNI
# SENP8 block-1 – blocks human SENP8 cleavage of Nedd8 substrate. 360,000 compounds, 0.64% hits. recombinant SENP8, Nedd8 substrate fluorescence. inhibition, % at 20 µM; in the data active means inhibition mostly above about 40%, no sharp cut-off; inactive means mostly below about 27%
# SENP8 block-2 – blocks the human protease SENP8 | purified SENP8, Z-RLRGG-aminoluciferin cleavage, luminescence | inhibition, % at 10 µM | 330,000 compounds, 1.2% hits | AID 2540; in the data active means inhibition above about 50%
# SENP6 inh – blocks the human protease SENP6. Recombinant SENP6 catalytic domain, aminoluciferin luminescence. inhibition, % at 10 µM. 330,000 compounds, 1.8% hits. AID 2599;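 active means inhibition above about 50% at the single tested dose, limit read from the data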;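 further: plate controls were DMSO wells with enzyme for no effect and DMSO wells lacking enzyme for full effect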
# Apaf1 inhib – inhibitors of human Apaf-1 apoptosome; reconstituted apoptosome caspase-3 activity, DEVD-Rh110 fluorescence; AID 489030; inhibition, % at 20 µM; 330,000 compounds, 0.71% hits; active means inhibition of at least 40% at 20 µM;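 further: plate controls were DMSO wells for no effect and DEVD-CHO caspase inhibitor wells for full effect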
#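 Assay system: Apoptosome proteins | Medium: pH 7.5 Hepes buffer with CHAPS, BSA, DTT | Also added: Cytochrome c and DEVD-Rh110 substrate | Times: 30 min plus 50 min, RT | Detection: Rhodamine 110 fluorescence at Ex 480/Em 540 nm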
# SENP7 block – inhibitors of human SENP7 protease. recombinant SENP7, Z-RLRGG-aminoluciferin luminescence, 40 min. inhibition, % at 5 µM. 330,000 compounds, 1.5% hits. AID 434973;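 active means inhibition above about 50% at the single test dose, limit read from the data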;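 further: plate controls were DMSO with enzyme for no effect and no enzyme buffer wells for full effect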
# Target sequence (Q9BQF6 706-1050 limits assumed): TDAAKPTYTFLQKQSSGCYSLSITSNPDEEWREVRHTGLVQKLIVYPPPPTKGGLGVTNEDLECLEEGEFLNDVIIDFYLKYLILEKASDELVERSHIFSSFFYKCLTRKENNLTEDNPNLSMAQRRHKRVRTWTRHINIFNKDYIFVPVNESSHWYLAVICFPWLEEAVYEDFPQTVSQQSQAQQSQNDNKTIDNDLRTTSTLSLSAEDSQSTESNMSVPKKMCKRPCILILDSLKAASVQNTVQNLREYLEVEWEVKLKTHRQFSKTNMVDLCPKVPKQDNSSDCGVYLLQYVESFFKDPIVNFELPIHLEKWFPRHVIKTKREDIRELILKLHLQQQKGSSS
# SENP8 conf – human SENP8 inhibition, confirmed | 6,200 compounds, 40% hits | shares compounds with SENP7 block | Recombinant SENP8, Z-RLRGG-aminoluciferin luminescence, 60 min | AID 488912 | inhibition, % at 12.5 µM;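 active means mean inhibition across replicates above about 50%, limit read from the data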
# SENP6 conf – human SENP6 inhibition, confirmed; shares compounds with SENP7 block; recombinant SENP6, Z-RLRGG-aminoluciferin luminescence; 6,200 compounds, 58% hits; inhibition, % at 12.5 µM
# SENP7 conf – human SENP7 inhibition, confirmed; inhibition, % at 12.5 µM; 6,200 compounds, 69% hits; recombinant SENP7, Z-RLRGG-aminoluciferin luminescence, 40 min; shares compounds with SENP7 block
# Casp3 SENP sel – selectivity test for SENP inhibitors: human caspase-3 inhibition; shares compounds with SENP7 block; purified caspase-3, Z-DEVD-aminoluciferin luminescence, 60 min; inhibition, % at 12.5 µM; 6,200 compounds, 60% hits;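 active means mean inhibition above about 50%, limit read from the data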;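 further: plate controls were enzyme with DMSO for no effect and wells without caspase-3 for full effect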
# Luc interf – luminescence interference (SENP counter-screen) | shares compounds with SENP7 block | Pre-incubated SENP8/Z-RLRGG-aminoluciferin, luciferase luminescence interference | inhibition, % at 12.5 µM | 6,200 compounds, 39% hits | AID 488919;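 active means mean inhibition above about 50% when retested at one dose, limit read from the data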;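 further: plate controls were DMSO wells with completed reaction for no effect and substrate without enzyme for full effect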
# * hit, by the source's call; . = no result given. The list is not random: actives were taken first. Their share in the collection is about 3%.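 How the source made its calls, unless noted: active means mean inhibition above about 50% in the one-dose retest (limit read from the data); inactive means the rest.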
SMILES,UBC13 polyUb,SENP8 block-1,SENP8 block-2,SENP6 inh,Apaf1 inhib,SENP7 block,SENP8 conf,SENP6 conf,SENP7 conf,Casp3 SENP sel,Luc interf
CCCCNC(=O)c1nc(-c2cccs2)oc1-c1ccc(Cl)cc1,.,-405.4,.,.,.,.,.,.,.,.,.
N#C/C(=C(/O)c1cccc(F)c1)c1nc2ccccc2s1,-11.5,1.5,76.8*,91.1*,3.9,56.2*,57.9*,58.8*,71.7*,76.9*,35.2
Clc1ccc(C2=NCCN2)cc1,-17.5,8.6,-10.5,1.9,10.6,-3.7,.,.,.,.,.
CC1Cc2cc(/C=C3/SC(=S)NC3=O)ccc2O1 (stereo not given),-18.2,21.8,67.2*,74.2*,-12.8,2.4,11.2,76.2*,83.9*,46.7,0.3
Cc1nc2nc(-c3cccs3)cn2nc1C,-16.0,-366.7,-8.9,-3.2,10.2,-6.9,.,.,.,.,.
Cc1cc(-n2c(C)cc(C(=O)COc3ccc(F)c(F)c3)c2C)no1,2.2,2.4,45.9,63.8*,7.8,39.7,60.3*,59.1*,81.2*,48.1,26.1
CC(=O)Oc1ccc(C(=O)NCCc2ccccc2)cc1,2.3,0.1,10.2,33.8,-5.8,36.4,.,.,.,.,.
O=c1c2cc(NC(=S)NCCN3CCCCCC3)ccc2nc2n1CCCCC2,-3.8,-9.8,-1.2,3.3,12.3,6.3,.,.,.,.,.
CC(C)(C)c1ccc(C(O)c2ncc(-c3ccc(F)cc3)[nH]2)cc1 (stereo not given),.,3.5,.,.,.,.,.,.,.,.,.
Nc1cccc2c1C(=O)N(CCOc1ccc(F)cc1)C2=O,29.5,-320.9,48.9,68.3*,8.8,54.7*,54.7*,48.5,84.7*,53.1*,4.6
CC1(C(=O)Nc2cccc(C#N)c2)CCN1C(=O)Cc1ccc(-c2ccccc2)cc1 (stereo not given),.,2.6,.,.,.,.,.,.,.,.,.
CC(=O)N(C)c1ccc(N=NC2C(=O)N(C(N)=S)N=C2C)cc1 (stereo not given),-35.3,14.9,76.7*,1.7,7.1,80.2*,86.2*,84.4*,97.2*,95.2*,86.7*
Cc1ccc(NC(CC(=O)c2ccccc2)c2ccc(F)cc2)cc1 (stereo not given),6.5,1.9,-2.7,-3.0,-4.7,-0.1,.,.,.,.,.
NS(=O)(=O)c1ccc(-c2ccc(/C=C3\SC(=S)N(C4CCS(=O)(=O)C4)C3=O)o2)cc1 (stereo not given),-40.6,20.8,-3.4,9.4,4.6,-0.2,.,.,.,.,.
Cc1ncoc1C(=O)Nc1ncc([N+](=O)[O-])s1,-8.2,20.9,92.6*,94.9*,-4.0,96.7*,99.2*,99.8*,102.9*,99.0*,98.4*
Cc1ccc(-c2nc3cc(NC(=O)C(C)C)ccc3o2)cc1,18.7,-490.6,34.5,75.5*,-4.8,83.5*,0.6,5.5,7.1,13.1,9.7
NC(=O)c1cccc(-c2coc3c(C(=O)NCc4ccccc4)cccc23)c1,.,3.7,.,.,.,.,.,.,.,.,.
Cc1ccc2nc(-c3ccco3)c(CC(C)(C)C)n2c1,.,-44.7,.,.,.,.,.,.,.,.,.
Cc1ccc(C(=O)COC(=O)c2ccc(Cl)c(N)c2)s1,16.9,-17.4,54.2*,65.6*,3.0,55.8*,50.2*,47.7,83.8*,46.4,48.9
COc1ccc(C#Cc2cnc3c(c2)C(=O)N([C@@H](C)CO)C[C@@H](C)[C@@H](CN(C)CC2CCOCC2)O3)cc1,.,-87.8,.,.,.,.,.,.,.,.,.
Cc1ccc(NC(=O)c2ccn(C)n2)c(Br)c1,3.9,18.0,42.3,60.8*,-10.4,44.0,46.6,41.9,80.6*,68.3*,61.2*
c1ccc(CCNc2nc(-c3ccccn3)cs2)cc1,8.1,-6.1,29.1,51.8*,-2.0,43.0,2.3,-2.3,-2.0,3.7,11.5
Oc1ccc(-c2csc(Nc3ccccn3)n2)cc1,3.2,2.0,81.6*,84.9*,11.1,62.2*,91.2*,87.2*,94.9*,54.3*,87.8*

# Bioassay records: PubChem BioAssay, Sanford-Burnham Center for Chemical Genomics
